Our source for the cytotoxicity values is ChEMBL document CHEMBL4513216, “Probing the Open Global Health Chemical Diversity Library for Multistage-Active Starting Points for Next-Generation Antimalarials” (ACS Infect Dis, 2020).

Molecules are shown by their SMILES.

The series in a line: Toxicity liver stage against HepG2, at 10uM. The arrangement: test concentration 10 uM, cell line HepG2-A16-CD81EGFP. To be noted: human, HepG2-A16-CD81EGFP cells; read-out: INHIBITION
In kind it is cell-based. The gist of the method:
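Uninfected HepG2-A16-CD81EGFP cells, 3 × 10^3 per well, 1536-well, plated on prespotted compound at 10 μM final, parasite-free screening media added to match infected plates; puromycin 10 μM positive, DMSO 0.5% negative; run in parallel with 48 h PbLuc assay at 37 °C, 5% CO2; viability by CellTiter-Glo luminescence, normalized to controls.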
For `CC(C)CNC1(Cc2cc(-c3ccccc3)on2)COC1`, the cytotoxicity at 10 µM was 1.74%. Regarding `CCOC(=O)Cn1c(=O)c(OCC)nc2cnccc21`, the cytotoxicity at 10 µM came to 4.25%.

Turning to `COCCn1cc(C(=O)NC2CCS(=O)(=O)C2)c2ccccc2c1=O` (stereo unspecified), the cytotoxicity at 10 µM is -4.17%. As for `CCCN1CCc2nc(SCc3ccccc3F)[nH]c(=O)c2C1`, the cytotoxicity at 10 µM is -2.62%. The result for `CN1CCN(c2cc(NC(=O)c3cnccn3)ncn2)CC1` reads -1.23%. On to `CCc1c(C)nc2n(c1=O)CC(C(=O)Nc1ccccc1C)CS2` (stereo unspecified), for which the cytotoxicity at 10 µM is -1.38%. With `COC(=O)c1sccc1S(=O)(=O)NCCC(O)c1ccoc1` (stereo unspecified) the figure was -2.64%. Regarding `COc1cc(N2CC3(CCN(S(=O)(=O)C4CC4)C3)C2)ncn1`, the cytotoxicity at 10 µM was determined as 7.34%. On to `Cc1ccc(N2CCCc3sc(C(=O)NCc4ccncc4)nc32)nn1`, for which the cytotoxicity at 10 µM was determined as 14.6%. With `O=C(C[C@@H]1COC[C@H]2CN(C3CCOCC3)C[C@@H]12)Nc1cnccn1` the figure was 12%; with `O=C(O)C1CCN(c2ccc(Sc3ccc(Br)cc3)nn2)CC1`, 9.14%. With `Cc1nn(CCNc2ncnc3c2NC(=O)CN3)c(C)c1Cl` the figure was 10.5%; with `Cc1nn(C)c(C)c1CN(C)C(=O)c1cc(C(F)(F)F)n(C)n1`, -0.65%. On to `CCC(=O)N1CCC(c2nc(N3CCCCC3)ncc2S(C)(=O)=O)CC1`, for which the cytotoxicity at 10 µM came to 4.03%. With `Cc1cc(C)nc(N2CC[C@H](Oc3ccccc3F)[C@@H](O)CC2)n1` the figure was 3.72%; with `CN(C)Cc1ccnc(C2CN(CCCc3ccccc3)CCO2)n1` (stereo unspecified), -6.36%; with `NC(=O)C1CN(C(=O)Cc2cccnc2)CCN(C2CCOCC2)C1` (stereo unspecified), -9.58%. For `CNC(=O)C1CN(C(=O)COc2ccccc2)Cc2cn(C)nc21` (stereo unspecified), the cytotoxicity at 10 µM is -10.4%. With `Cc1nc(NC2CCCC2)cc(C2CCN2C(=O)c2cccnc2)n1` (stereo unspecified) the figure was 0.848%; with `O=C(CN1CCOCC1)Nc1cc(C(F)(F)F)ccc1-n1cccc1`, 8.32%.

Turning to `CCC(=O)N1CCC(NCc2cc(C(F)(F)F)ccc2Cl)C1` (stereo unspecified), the cytotoxicity at 10 µM was -4.04%.

For the compound `O=C(O)CCNC(=O)C1(c2cccc(Br)c2)CCOCC1`, the cytotoxicity at 10 µM was determined as 6.92%. The result for `OCCN1CCN(Cc2cc(Cl)cc3cccnc23)CC1` reads -8.12%; that for `O=C1C(Sc2cnn[nH]2)CCCN1c1ccccc1F` (stereo unspecified), 24.9%; that for `O=C(CSCc1ccccn1)NCC1CC1`, -3.42%.

As to `CC(CNC(=O)CCc1ccco1)N1CCc2sccc2C1` (stereo unspecified), the cytotoxicity at 10 µM came out at 4.35%.

`O=C(C1CCOC1)N1CCN(CC2CC2)c2ccccc21` (stereo unspecified): the cytotoxicity at 10 µM amounted to 8.93%. With `CCn1ccnc1CN1CCN(c2nccc(OC)n2)CC1C` (stereo unspecified) the figure was -17.9%; with `CC(C)NC(=O)NC(=O)C(C)N1CCN(C2CCN(C(C)C)CC2)CC1` (stereo unspecified), -15.5%. For `CCc1nnc(NC(=O)N(CCOC)Cc2ccc(C)o2)s1`, the cytotoxicity at 10 µM was -18.8%. With `CCOCCCC(=O)NCc1ccc(N2CCCCC2)cc1`, the cytotoxicity at 10 µM was -4.06%. For `COc1cccc(CNc2cc(CO)ccc2Cl)c1`, the cytotoxicity at 10 µM is -13.3%. For `c1ccc2nc(N3CCCC3c3nnc4n3CCCCC4)cnc2c1` (stereo unspecified), the cytotoxicity at 10 µM was -1.63%.

For the compound `CCc1noc(CCCC(=O)N2CCCC(c3ccn[nH]3)C2)n1` (stereo unspecified), the cytotoxicity at 10 µM was -0.799%. `Cc1noc(C2CCCN(CC(=O)N3CCc4ccccc4C3)C2)n1` (stereo unspecified): the cytotoxicity at 10 µM was -19.3%. With `COc1ccc(S(=O)(=O)NC2(CC(N)=O)CCC2)cc1` the figure was 11.7%; with `CCOc1cc(CNC(=O)C(C#N)c2nc(C)cs2)ccc1OC(F)F` (stereo unspecified), 8.61%; with `CC(C)(C)c1ccc(S(=O)(=O)CCN2CCNC(=O)CC2)cc1`, -5.41%. The result for `CC(CO)(NC(=O)Nc1nnc(C2CC2)s1)C1CCCCC1` (stereo unspecified) reads 20%. As for `CC1CCCN(c2ccccc2OCC(=O)NC2CC2)C1` (stereo unspecified), the cytotoxicity at 10 µM is 10.1%. With `Cc1nn(C)c(Cl)c1C1CCCN1c1ncnc2sccc12` (stereo unspecified) the figure was 20.8%; with `COCC(=O)N1CC[C@@H]2CN(Cc3cccnc3)S(=O)(=O)[C@@H]2CC1`, -113%; with `Fc1ccccc1CN1C[C@@H]2OCCN(c3ncccn3)[C@@H]2C1`, -74%. On to `O=C(Cc1ccsc1)N1CCc2ncc(Cn3cccn3)n2CC1`, for which the cytotoxicity at 10 µM is -81.5%. With `COCCO[C@H]1CCN(C(=O)c2cnoc2C)[C@H]1Cc1cnn(C)c1`, the cytotoxicity at 10 µM was -69.6%.

`CNC(=O)[C@@]12CCO[C@@H]1CCN(S(=O)(=O)c1ccccc1)C2`: the cytotoxicity at 10 µM was -74.8%. Turning to `CC(=O)N1C[C@H](NC(=O)c2cscn2)[C@@H]2OCCC[C@@H]21`, the cytotoxicity at 10 µM was determined as 2.88%. The result for `CN(C)c1nccc(-c2c[nH][nH]c2=O)n1` reads -1.25%; that for `CNCC[C@H]1CC(C)(C)Oc2ccc(OC)cc21`, 0.942%; that for `Cc1ncc(-c2ccnc(SCCN)n2)c(-c2ccco2)n1`, -14.8%.

As for `CNc1nc2c(s1)C(=O)CN(C(=O)NCc1ccccc1)C2`, the cytotoxicity at 10 µM amounted to 24.4%. With `Cc1cccc(C)c1OCC(C)Nc1nc(N)nc2c1CCNC2` (stereo unspecified) the figure was 5.75%; with `CNC(=O)c1cc2c(s1)CCN(C(=O)CCC1CCCN(C)C1)C2` (stereo unspecified), -29.3%; with `CCc1nnc(CN2CCC3(CCC(=O)N(C4CCCC4)C3)CC2)o1`, -5.16%. With `Cc1csc(CN2C[C@H](NC(=O)C3CCOCC3)[C@@H](C(C)C)C2)n1` the figure was 6.99%. The result for `CCn1ccnc1CN(C)C(C(=O)O)c1ccc(C(C)(C)C#N)cc1` (stereo unspecified) reads -9.1%; that for `CCOCCNC(=O)C1CCC(=O)N(CCc2ccc(Cl)cc2)C1` (stereo unspecified), 8.61%; that for `CN(Cc1nc2ccccc2c(=O)[nH]1)C[C@@H]1CCCN2CCCC[C@H]12`, -6.01%. For the compound `CCCn1cnc(NC(=O)NCC2CCS(=O)(=O)C2)n1` (stereo unspecified), the cytotoxicity at 10 µM was 10.3%. With `COc1cccc2c1OCC(CNc1ccc(C)nn1)C2` (stereo unspecified) the figure was 8.62%; with `Cc1cccc(C(C(=O)N(C)CCc2cn[nH]c2)N(C)C)c1` (stereo unspecified), -8.06%. The result for `O=C1NCC2(CCCN(C(=O)c3ccc4c(c3)OCCO4)CC2)O1` (stereo unspecified) reads -9.35%; that for `Clc1ccccc1Cc1noc(CN2CCCC(CN3CCCC3)C2)n1` (stereo unspecified), -3.15%. With `O=C(CCCn1cncn1)N1CCC2(CCCN(C3CCCC3)C2=O)C1` (stereo unspecified) the figure was -1.8%; with `CCOC(=O)CC1CCCCN1C(=O)CCc1cc(Cl)no1` (stereo unspecified), 6.95%. Turning to `COc1ccccc1OC1(C(=O)O)CCN(c2cnccn2)CC1`, the cytotoxicity at 10 µM is -27.5%. With `Cc1cc(C)c2c(N(C)CC3CCN(CC(C)C)C3)ncnc2n1` (stereo unspecified), the cytotoxicity at 10 µM is 1.61%. With `Cn1cccc1-c1cc(C(=O)NCCc2nnc(N)s2)[nH]n1` the figure was -7.22%; with `N[C@@H](Cc1c[nH]cn1)C(=O)N1CCC(Oc2ccc(F)cc2)CC1`, 0.828%.

On to `Cn1cc(N)c(-c2nnc3n2CCCC3)n1`, for which the cytotoxicity at 10 µM is -6.83%. With `CCC(=O)N1CCCC1c1nccnc1Nc1ncccn1` (stereo unspecified) the figure was 3.58%. On to `Cc1cc(C2CCCN(C(=O)c3ccc(Cl)o3)C2)n[nH]1` (stereo unspecified), for which the cytotoxicity at 10 µM was -5.02%. In the case of `CCc1cnc(CN(C(C)=O)C2CCN(CCc3ccncc3)C2)o1` (stereo unspecified), the cytotoxicity at 10 µM is -5.95%. For `O=C1NCC(C(=O)Nc2ncc(Cc3ccc(F)cc3F)s2)N1` (stereo unspecified), the cytotoxicity at 10 µM is -4.01%. With `O=C(c1cccc2c1OCO2)N1CCCC(n2ccnc2)C1` (stereo unspecified) the figure was -3.29%. Consider `Cc1csc(N2CCN(CC(=O)Nc3c(C)n[nH]c3C)CC2C)n1` (stereo unspecified), for which the cytotoxicity at 10 µM is -14.4%. With `NC(=O)c1cc(C2CCCN(CCCOc3ccccc3)C2)n[nH]1` (stereo unspecified) the figure was -12.1%; with `O=C1C(NCc2nnc3n2CCCC3)CCN1CC(F)(F)F` (stereo unspecified), -13.8%. With `COc1cc(S(=O)(=O)N2CCc3ccc(F)cc32)cc(C(=O)O)c1OC` the figure was 7.12%; with `COc1cc(C(=O)N2CCCS2(=O)=O)ccc1C`, 2.72%. Consider `O=C(c1cc(Cl)c2c(c1)OCO2)N1CCCC(n2ccnc2)C1` (stereo unspecified), for which the cytotoxicity at 10 µM was -6.93%. Consider `CCCNC(=O)Cn1cc(-c2ccccc2)cn1`, for which the cytotoxicity at 10 µM was -0.553%. With `Cc1nc(C2CCCN(C(=O)c3cnn(C(C)(C)C)c3)C2)no1` (stereo unspecified) the figure was 0.818%; with `Cc1cn2nc(N3CCCC3CC(C)(C)C)sc2n1` (stereo unspecified), 3.46%; with `COc1ccnc(N2CCN(C(=O)Cc3ccc(C#N)cc3)CC2)n1`, 4.09%.

Take `CC(C)c1nccn1C1CCCN(C(=O)c2ccnc(N(C)C)c2)C1` (stereo unspecified): the cytotoxicity at 10 µM worked out at 5.1%. Turning to `COc1ccccc1CN(Cc1cccnc1)CC1CCCO1` (stereo unspecified), the cytotoxicity at 10 µM was determined as 1.03%.

As for `c1ccc(NCc2cn3c(n2)CNCC3)nc1`, the cytotoxicity at 10 µM turned out to be 9.28%. `Cn1cc(C2COC3(CCN(C(=O)c4ccccn4)CC3)C2)cn1` (stereo unspecified): the cytotoxicity at 10 µM was -87.1%. Consider `O=C(CC1CC1)N1CCc2ncc(CN3CCOCC3)n2CC1`, for which the cytotoxicity at 10 µM is -80.6%. `Cc1ccccc1CN1C[C@@H]2COC[C@]2(CNC(=O)C2CCC2)C1`: the cytotoxicity at 10 µM was -110%.

Turning to `Cc1nc(CN2C[C@@H]3CN(C(=O)C4CC4)C[C@@H]3C2=O)cs1`, the cytotoxicity at 10 µM was determined as 4.19%.

As to `c1csc(CN2CCc3c(CNc4nncs4)cncc3C2)c1`, the cytotoxicity at 10 µM was -70.1%. `CCCC(=O)N1CCN(CCN(C)C)c2nc(C)ccc2C1`: the cytotoxicity at 10 µM was -73.9%. In the case of `Cn1cccc1C(=O)N1C[C@@H](OCc2ccncc2)[C@@H]2OCCC[C@@H]21`, the cytotoxicity at 10 µM stood at 2.32%. The result for `COc1ccc(CN2CCCn3cnc(COCC4CC4)c3C2)cc1` reads 11%.
